The values below come from ChEMBL document CHEMBL1136130, “Synthesis and biological evaluation of gambierol analogues” (Bioorg Med Chem Lett, 2003).

Where only a bound is given, the exact number is not on record here.

The nature of the data set: Minimal lethal dose of compound expressed as toxicity against male mice (ddY strain) after intraperitoneal administration. The following applies: mouse, in vivo, ip. An outline of the steps: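 Male ddY mice (12–17 g) received single intraperitoneal injections of HPLC-purified samples suspended in 1% Tween 60 at a range of dose levels. Lethality and neurological signs were observed. The minimal lethal dose is reported in mg/kg.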
`C=CC/C=C\C=C/[C@H]1O[C@H]2C[C@H]3O[C@H]4CC[C@H]5O[C@H]6C[C@@]7(C)O[C@@]8(C)[C@@H](O)C[C@H](CCCO)O[C@@H]8C[C@@H]7O[C@@H]6C[C@@H]5O[C@]4(C)C[C@]3(C)O[C@@H]2CC[C@@H]1O` came in with a Min lethal dose greater than 11.9 mg/kg.
`CCCCC/C=C\[C@H]1O[C@H]2C[C@H]3O[C@H]4CC[C@H]5O[C@H]6C[C@@]7(C)O[C@@]8(C)[C@@H](OCc9ccccc9)C[C@H](CCCOCc9ccccc9)O[C@@H]8C[C@@H]7O[C@@H]6C[C@@H]5O[C@]4(C)C[C@]3(C)O[C@@H]2CC[C@]1(C)O[Si](C)(C)C(C)(C)C` came in with a Min lethal dose greater than 7.6 mg/kg.
As for `C=CC/C=C\C=C/[C@H]1O[C@H]2C[C@H]3O[C@H]4CC[C@H]5O[C@H]6C[C@@]7(C)O[C@@]8(C)[C@@H](O)C[C@H](CCCO)O[C@@H]8C[C@@H]7O[C@@H]6C[C@@H]5O[C@]4(C)C[C@]3(C)O[C@@H]2C=C[C@@H]1O`, the figure is 0.34 mg/kg; as for `C=CC/C=C\C=C/[C@H]1O[C@H]2C[C@H]3O[C@H]4CC[C@H]5O[C@H]6C[C@@]7(C)O[C@@]8(C)[C@@H](O)C[C@H](CCCO)O[C@@H]8C[C@@H]7O[C@@H]6C[C@@H]5O[C@]4(C)C[C@]3(C)O[C@@H]2CC[C@]1(C)O`, 7.9 mg/kg.
As for `C=CC/C=C\C=C/[C@H]1O[C@H]2C[C@H]3O[C@H]4CC[C@H]5O[C@H]6C[C@@]7(C)O[C@@]8(C)[C@@H](O)C[C@H](CCCO)O[C@@H]8C[C@@H]7O[C@@H]6C[C@@H]5O[C@]4(C)C[C@]3(C)O[C@@H]2C=C[C@]1(C)O`, the figure is 0.05 mg/kg.
The figure for `C[C@@]12O[C@]3(C)C[C@@H]4O[C@@H]5CC[C@@H]6O[C@@H]7C[C@@H]8O[C@H](CO)[C@@H](O)CC[C@H]8O[C@@]7(C)C[C@@]6(C)O[C@H]5C[C@H]4O[C@H]3C[C@H]1O[C@@H](CCCO)C[C@@H]2O` is greater than 18.3 mg/kg; for `CC(=O)OC[C@H]1O[C@H]2C[C@H]3O[C@H]4CC[C@H]5O[C@H]6C[C@@]7(C)O[C@@]8(C)[C@@H](O)C[C@H](CCCO)O[C@@H]8C[C@@H]7O[C@@H]6C[C@@H]5O[C@]4(C)C[C@]3(C)O[C@@H]2CC[C@@H]1OC(C)=O` it is greater than 8.2 mg/kg.
